Molecules are shown by their SMILES.

One data set is filed under the species Homo sapiens. Put plainly: Selectivity ratio of IC50 for human cathepsin G to IC50 for recombinant human chymase. Summed up:
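Both IC50s from the same fluorogenic rhodamine 110 bis(Suc-Ala-Ala-Pro-Phe-amide) assay, 1 h at 28 °C/80% humidity, ex 485 / em 530 nm, with 0.01% CHAPS, 100 μM TCEP and 1% DMSO. Chymase: 500 pM recombinant human enzyme, 100 nM substrate, 20 mM Tris-HCl pH 8.0, 50 mM NaCl. Cathepsin G: 4 nM enzyme, 300 nM substrate, PBS plus 10 mM HEPES pH 7.4.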
Turning to `Cc1cccc2scc(Cn3c(SCCCC(=O)O)nc4ccccc43)c12`, the Ratio IC50 was determined as 10.

Another data set has as its target T1, Cathepsin G (Homo sapiens, UniProt P08311).
T1 sequence (P08311 whole entry): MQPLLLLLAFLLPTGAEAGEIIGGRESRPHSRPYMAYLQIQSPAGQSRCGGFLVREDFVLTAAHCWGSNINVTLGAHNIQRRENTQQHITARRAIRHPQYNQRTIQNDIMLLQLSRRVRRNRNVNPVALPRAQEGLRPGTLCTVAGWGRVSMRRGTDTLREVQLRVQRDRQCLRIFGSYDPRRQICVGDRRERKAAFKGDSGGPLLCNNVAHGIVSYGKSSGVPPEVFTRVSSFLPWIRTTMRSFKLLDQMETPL
Put plainly: Inhibition of human cathepsin G using bis(succinoyl-L-alanyl-L-prolyl-L-phenylalanylamide) as substrate after 1 hr by fluorescence assay.
As a reminder, the IC50 is the concentration that gives 50% inhibition. For the molecule `CCCC(Cn1c(=O)n(Cc2cc(Br)cc3c2CC(=O)N3)c2ccccc21)C(=O)O` (stereo not given), the IC50 is more than 10 µM.

`Cc1cccc2scc(Cn3c(=O)n(CCCC(=O)O)c4ccccc43)c12` yielded an IC50 of 1.4 µM. The same measure, in the same setting: as for `O=C(O)CCn1c(=O)n(Cc2cc(Cl)cc3c2CC(=O)N3)c2ccccc21`, the figure is more than 10 µM. Same read-out and setting: the result for `CCCC(Cn1c(=O)n(Cc2cc(Br)cc3[nH]c(=O)sc23)c2ccccc21)C(=O)O` (stereo not given) reads more than 10 µM. `Cc1cccc2scc(Cn3c(SCCCC(=O)O)nc4ccccc43)c12` had an IC50 of 0.052 µM.

In the case of `CCCC(CC(=O)O)n1c(=O)n(Cc2cccc3c2CC(=O)N3)c2ccccc21` (stereo not given), the IC50 is more than 10 µM. On the same count and under the same terms, as for `CCCC(CC(=O)O)n1c(=O)n(Cc2cc(Br)cc3c2CC(=O)N3)c2ccccc21` (stereo not given), the figure is 5.4 µM; as for `O=C(O)CCCSc1nc2ccccc2n1Cc1cc(Cl)cc2c1CC(=O)N2`, 3.8 µM. `O=C(O)CCn1c(=O)n(Cc2cc(Br)cc3c2CC(=O)N3)c2ccccc21`: the IC50 is more than 10 µM. The same measure, in the same setting: as for `CCCC(CC(=O)O)n1c(=O)n(Cc2cc(Cl)cc3c2CC(=O)N3)c2ccccc21` (stereo not given), the figure is more than 10 µM. Consider `O=C1Cc2ccc(Cl)cc2N1`, for which the IC50 was more than 1000 µM.

The target of a further data set is T2, Chymase (Homo sapiens, UniProt P23946).
T2 sequence (P23946 whole entry): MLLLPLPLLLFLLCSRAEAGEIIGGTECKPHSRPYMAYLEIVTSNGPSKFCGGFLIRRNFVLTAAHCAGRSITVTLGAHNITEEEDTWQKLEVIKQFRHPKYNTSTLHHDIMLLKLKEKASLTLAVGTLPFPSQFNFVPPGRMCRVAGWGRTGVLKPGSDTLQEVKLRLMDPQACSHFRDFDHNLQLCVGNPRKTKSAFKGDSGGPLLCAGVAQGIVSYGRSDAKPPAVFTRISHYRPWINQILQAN
Put plainly: Inhibition of recombinant human chymase using bis(succinoyl-L-alanyl-L-prolyl-L-phenylalanylamide) as substrate after 1 hr by fluorescence assay.
Regarding `O=C1Cc2cccc(Cl)c2N1`, the IC50 is more than 1000 µM. Regarding `O=C1Cc2ccc(Br)cc2N1`, the IC50 turned out to be 570 µM. Still for that read-out and setting: the result for `O=C1NCc2ccc(Cl)cc21` reads more than 1000 µM; that for `O=C1Cc2c(Cl)cccc2N1`, more than 1000 µM; that for `O=C1Cc2cc(Cl)ccc2N1`, more than 1000 µM. Consider `O=C1Cc2ccccc2N1` [OXINDOLE], for which the IC50 was more than 1000 µM. The same measure, in the same setting: as for `CN1C(=O)Cc2ccc(Cl)cc21`, the figure is more than 1000 µM.

The subject of another data set is Liver microsomes. Put plainly: Metabolic stability in human liver microsomes assessed as GSH adduct formation incubated for 3 min prior to NADPH addition measured after 2 hrs by mass spectrometric analysis. For orientation: Liver microsomes are a subcellular fraction often used to study metabolism.
As for `CCCC(CC(=O)O)n1c(=O)n(Cc2cc(Cl)cc3c2CC(=O)N3)c2ccccc21` (stereo not given), the Stability result is “Stable”.

These data come from ChEMBL document CHEMBL2380206, “Discovery of potent, selective chymase inhibitors via fragment linking strategies” (J Med Chem, 2013).
